{"source": "ChEMBL document CHEMBL2163317", "about": "“Selective inhibition of the tumor marker aldo-keto reductase family member 1B10 by oleanolic acid” (J Nat Prod, 2011)", "key": {"[1]": {"biological_target": "T1, Aldo-keto reductase family 1 member B10 (Homo sapiens, UniProt O60218)", "assay": "Inhibition of reductase activity of N-terminal 6His-tagged human AKR1B10 expressed in Escherichia coli BL21(DE3) assessed as pyridine-3-aldehyde reduction", "procedure,_shortened": "(§1)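 Forward reductase assay at 25 C with purified recombinant enzyme from E. coli BL21(DE3) pLysS. Buffer was 0.1 M potassium phosphate pH 7.4 with 0.1 mM NADPH and 0.2 mM pyridine-3-aldehyde. Rate read as NADPH absorbance change at 340 nm. IC50 reported as mean of at least three determinations. Selectivity is the AKR1B1 IC50 divided by the AKR1B10 IC50.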"}, "[2]": {"biological_target": "Aldo-keto reductase family 1 member B1 (Homo sapiens, UniProt P15121)", "assay": "Inhibition of reductase activity of N-terminal 6His-tagged human recombinant AKR1B1 expressed in Escherichia coli BL21(DE3) assessed as assessed as pyridine-3-aldehyde reduction", "procedure,_shortened": "as §1"}, "[3]": {"species": "Homo sapiens", "assay": "Selectivity ratio of IC50 for human recombinant AKR1B1 to IC50 for human AKR1B10", "procedure,_shortened": "as §1"}, "[4]": {"biological_target": "T1, Aldo-keto reductase family 1 member B10", "assay": "Inhibition of N-terminal 6His-tagged human AKR1B10 overexpressed in human HeLa cells assessed as inhibition of […] at 1 uM pretreated for 2 hrs before [1-14C]farnesol challenge measured after 6 hrs", "assay_type": "cell-based", "procedure,_shortened": "(§2)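 HeLa cells were transfected with a pGW1 plasmid carrying AKR1B10 cDNA. Culture was DMEM with 10% FBS at 37 C and 5% CO2. Cells were pretreated with inhibitor for 2 h, then incubated with 20 μM [1-14C] labelled substrate for 6 h. Inhibition of farnesal reduction is the mean of duplicate experiments.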"}, "[5]": {"biological_target": "T1, Aldo-keto reductase family 1 member B10", "assay": "Inhibition of N-terminal 6His-tagged human AKR1B10 overexpressed in human HeLa cells assessed as inhibition of […] pretreated for 2 hrs before [1-14C]farnesol challenge measured after 6 hrs", "assay_type": "cell-based", "procedure,_shortened": "as §2"}, "[6]": {"system": "HT-29", "assay": "Cytotoxicity against human HT-29 cells at 30 uM after 96 hrs by trypan blue exclusion assay", "assay_type": "functional, cell-based"}, "[7]": {"system": "HT-29", "assay": "Cytotoxicity against human HT-29 cells at 10 uM after 96 hrs by trypan blue exclusion assay", "assay_type": "functional, cell-based"}, "[8]": {"system": "HT-29", "assay": "Cytotoxicity against human mitomycin C-resistant HT-29 cells assessed as growth inhibition after 96 hrs by trypan blue exclusion assay", "assay_type": "functional, cell-based"}, "[9]": {"system": "HT-29", "assay": "Cytotoxicity against human HT-29 cells after 96 hrs by trypan blue exclusion assay", "assay_type": "functional", "conditions": "HT-29, 96 h, read-out: LD50 (the source's name)"}, "[10]": {"system": "HT-29", "assay": "Inhibition of AKR1B10 mRNA expression in human HT-29 cells at 3 to 30 uM after 24 hrs by RT-PCR analysis", "assay_type": "functional, cell-based", "procedure,_shortened": "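HT29 cells were treated for 24 h with 3, 10 and 30 μM compound. Total RNA was then extracted, and AKR1B10 mRNA was analysed by reverse transcription-PCR.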"}, "[11]": {"biological_target": "DNA polymerase beta (Homo sapiens, UniProt P06746)", "assay": "Inhibition of DNA polymerase beta"}, "[12]": {"biological_target": "Phospholipase A2 (Homo sapiens, UniProt P04054)", "sequence (P04054 whole entry)": "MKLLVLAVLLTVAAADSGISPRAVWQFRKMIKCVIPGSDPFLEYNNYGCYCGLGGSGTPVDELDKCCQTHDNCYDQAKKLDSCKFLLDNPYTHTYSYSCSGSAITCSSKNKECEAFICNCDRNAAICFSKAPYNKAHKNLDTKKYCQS", "assay": "Inhibition of phospholipase A2"}, "[13]": {"biological_target": "T1, Aldo-keto reductase family 1 member B10", "assay": "Competitive inhibition of dehydrogenase activity of N-terminal 6His-tagged human AKR1B10 expressed in Escherichia coli BL21(DE3) assessed as NADP+-linked geraniol oxidation"}, "[14]": {"biological_target": "Aldo-keto reductase family 1 member B10 (Homo sapiens, UniProt O60218, K125L)", "sequence (O60218 whole entry K125L)": "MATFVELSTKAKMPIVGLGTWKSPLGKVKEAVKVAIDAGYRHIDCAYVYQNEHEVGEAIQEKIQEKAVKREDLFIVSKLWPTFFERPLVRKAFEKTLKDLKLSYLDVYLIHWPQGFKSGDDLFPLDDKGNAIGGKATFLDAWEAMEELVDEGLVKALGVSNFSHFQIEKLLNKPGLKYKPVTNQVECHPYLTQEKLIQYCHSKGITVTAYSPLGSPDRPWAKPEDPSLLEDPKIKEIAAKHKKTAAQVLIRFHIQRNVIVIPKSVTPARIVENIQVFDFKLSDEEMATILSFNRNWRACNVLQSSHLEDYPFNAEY", "assay": "Competitive inhibition of dehydrogenase activity of N-terminal 6His-tagged human AKR1B10 K125L mutant expressed in Escherichia coli BL21(DE3) assessed as NADP+-linked geraniol oxidation"}, "[15]": {"biological_target": "Aldo-keto reductase family 1 member B10 (Homo sapiens, UniProt O60218, V301L)", "sequence (O60218 whole entry V301L)": "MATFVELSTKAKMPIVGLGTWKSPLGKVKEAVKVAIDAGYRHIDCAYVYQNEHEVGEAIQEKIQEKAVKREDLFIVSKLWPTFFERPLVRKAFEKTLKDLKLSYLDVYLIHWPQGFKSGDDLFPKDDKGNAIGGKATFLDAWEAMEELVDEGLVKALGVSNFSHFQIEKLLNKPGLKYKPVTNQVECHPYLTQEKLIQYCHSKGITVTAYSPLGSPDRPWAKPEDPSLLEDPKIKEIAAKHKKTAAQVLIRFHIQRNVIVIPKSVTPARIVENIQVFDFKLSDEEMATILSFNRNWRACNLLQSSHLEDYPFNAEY", "assay": "Competitive inhibition of dehydrogenase activity of N-terminal 6His-tagged human AKR1B10 V301L mutant expressed in Escherichia coli BL21(DE3) assessed as NADP+-linked geraniol oxidation"}, "[16]": {"biological_target": "Aldo-keto reductase family 1 member B10 (Homo sapiens, UniProt O60218, Q303S)", "sequence (O60218 whole entry Q303S)": "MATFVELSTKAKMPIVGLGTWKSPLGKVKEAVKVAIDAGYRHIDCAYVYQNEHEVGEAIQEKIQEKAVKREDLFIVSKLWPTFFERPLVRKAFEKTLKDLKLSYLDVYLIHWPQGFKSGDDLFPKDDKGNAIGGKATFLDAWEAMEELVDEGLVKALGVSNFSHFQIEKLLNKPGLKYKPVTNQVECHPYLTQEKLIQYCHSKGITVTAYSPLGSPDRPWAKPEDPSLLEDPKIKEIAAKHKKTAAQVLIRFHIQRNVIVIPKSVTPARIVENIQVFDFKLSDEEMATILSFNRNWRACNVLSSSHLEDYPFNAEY", "assay": "Competitive inhibition of dehydrogenase activity of N-terminal 6His-tagged human AKR1B10 Q303S mutant expressed in Escherichia coli BL21(DE3) assessed as NADP+-linked geraniol oxidation"}, "[17]": {"biological_target": "Aldo-keto reductase family 1 member B10 (Homo sapiens, UniProt O60218, W220Y)", "sequence (O60218 whole entry W220Y)": "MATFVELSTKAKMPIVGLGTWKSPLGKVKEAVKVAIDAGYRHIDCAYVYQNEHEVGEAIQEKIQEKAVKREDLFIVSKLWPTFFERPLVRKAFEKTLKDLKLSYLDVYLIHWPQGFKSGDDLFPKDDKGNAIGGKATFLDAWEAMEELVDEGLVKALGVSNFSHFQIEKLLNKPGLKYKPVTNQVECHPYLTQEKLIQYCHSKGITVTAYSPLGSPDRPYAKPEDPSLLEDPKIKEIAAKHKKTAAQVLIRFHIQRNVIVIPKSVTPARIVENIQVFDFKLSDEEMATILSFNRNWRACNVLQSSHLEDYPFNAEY", "assay": "Competitive inhibition of dehydrogenase activity of N-terminal 6His-tagged human AKR1B10 W220Y mutant expressed in Escherichia coli BL21(DE3) assessed as NADP+-linked geraniol oxidation"}, "[18]": {"biological_target": "T1, Aldo-keto reductase family 1 member B10", "assay": "Non-competitive inhibition of reductase activity of N-terminal 6His-tagged human AKR1B10 expressed in Escherichia coli BL21(DE3) assessed as pyridine-3-aldehyde reduction"}}, "note": "Calls of active or inactive are those of the source. The calls are words filed in the database; no cut-off is given here.", "data": [{"smiles": "CC1(C)[C@@H](O)CC[C@]2(C)[C@H]3C(=O)C=C4[C@@H]5C[C@@](C)(C(=O)O)CC[C@]5(C)CC[C@@]4(C)[C@]3(C)CC[C@@H]12", "note": "[ENOXOLONE]", "values": [{"measurement": "IC50", "setting": "[1]", "result": 4.9, "unit": "µM"}, {"measurement": "IC50", "setting": "[2]", "result": 280, "unit": "µM"}, {"measurement": "Ratio IC50", "setting": "[3]", "result": 57}, {"measurement": "inhibition", "setting": "[4]", "result": "Active"}]}, {"smiles": "C[C@H](CCC(=O)O)[C@H]1CC[C@H]2[C@@H]3CC[C@@H]4C[C@@H](O)CC[C@]4(C)[C@H]3CC[C@]12C", "note": "[ISOLITHOCHOLIC ACID]", "values": [{"measurement": "Ki", "setting": "[1]", "result": 15, "unit": "nM"}]}, {"smiles": "CC1(C)CC[C@]2(CO)CC[C@]3(C)C(=CC[C@@H]4[C@@]5(C)CC[C@H](O)C(C)(C)[C@@H]5CC[C@]43C)[C@@H]2C1", "note": "[ERYTHRODIOL]", "values": [{"measurement": "IC50", "setting": "[1]", "result": 30, "unit": "µM"}, {"measurement": "IC50", "setting": "[2]", "result": 84, "unit": "µM"}, {"measurement": "Ratio IC50", "setting": "[3]", "result": 3}]}, {"smiles": "C[C@H]1[C@H](C)CC[C@]2(C(=O)O)CC[C@]3(C)C(=CC[C@@H]4[C@@]5(C)C[C@@H](O)[C@H](O)[C@@](C)(CO)[C@@H]5CC[C@]43C)[C@H]12", "note": "[ASIATIC ACID]", "values": [{"measurement": "IC50", "setting": "[1]", "result": 5.9, "unit": "µM"}, {"measurement": "IC50", "setting": "[2]", "result": 34, "unit": "µM"}, {"measurement": "Ratio IC50", "setting": "[3]", "result": 6}]}, {"smiles": "COc1ccc2c(C(=S)N(C)CC(=O)O)cccc2c1C(F)(F)F", "note": "[TOLRESTAT]", "values": [{"measurement": "inhibition", "setting": "[5]", "result": "Active"}, {"measurement": "Ki", "setting": "[1]", "result": 50, "unit": "nM"}, {"measurement": "Activity", "setting": "[6]", "result": "Active"}]}, {"smiles": "C=C(C)[C@@H]1CC[C@]2(C(=O)O)CC[C@]3(C)[C@H](CC[C@@H]4[C@@]5(C)CC[C@H](O)C(C)(C)[C@@H]5CC[C@]43C)[C@@H]12", "note": "[BETULINIC ACID]", "values": [{"measurement": "IC50", "setting": "[1]", "result": 2, "unit": "µM"}, {"measurement": "IC50", "setting": "[2]", "result": 11, "unit": "µM"}, {"measurement": "Ratio IC50", "setting": "[3]", "result": 6}]}, {"smiles": "CC1(C)CC[C@]2(C(=O)O)CC[C@]3(C)C(=CC[C@@H]4[C@@]5(C)CC[C@H](O)C(C)(C)[C@@H]5CC[C@]43C)[C@@H]2C1", "note": "[OLEANOLIC_ACID]", "values": [{"measurement": "IC50", "setting": "[2]", "result": 124, "unit": "µM"}, {"measurement": "inhibition", "setting": "[4]", "result": "Active"}, {"measurement": "Activity", "setting": "[7]", "result": "Active"}, {"measurement": "growth inhibition (GI)", "setting": "[8]", "result": "Dose-dependent effect"}, {"measurement": "Activity", "setting": "[6]", "result": "Active"}, {"measurement": "CC50", "setting": "[9]", "result": 180, "unit": "µM"}, {"measurement": "inhibition", "setting": "[10]", "result": "inactive"}, {"measurement": "IC50", "setting": "[11]", "result": 3, "unit": "µM"}, {"measurement": "IC50", "setting": "[12]", "result": 3, "unit": "µM"}]}, {"smiles": "C[C@H]1[C@H](C)CC[C@]2(C(=O)O)CC[C@]3(C)C(=CC[C@@H]4[C@@]5(C)CC[C@H](O)C(C)(C)[C@@H]5CC[C@]43C)[C@H]12", "note": "[URSOLIC ACID]", "values": [{"measurement": "IC50", "setting": "[1]", "result": 4, "unit": "µM"}, {"measurement": "IC50", "setting": "[2]", "result": 41, "unit": "µM"}, {"measurement": "Ratio IC50", "setting": "[3]", "result": 10}, {"measurement": "Ki", "setting": "[13]", "result": 2000, "unit": "nM"}, {"measurement": "Ki", "setting": "[14]", "result": 2800, "unit": "nM"}, {"measurement": "Ki", "setting": "[15]", "result": 2100, "unit": "nM"}, {"measurement": "Ki", "setting": "[16]", "result": 3.7, "unit": "µM"}, {"measurement": "Ki", "setting": "[17]", "result": 6, "unit": "µM"}, {"measurement": "inhibition", "setting": "[18]", "result": "Active"}]}, {"smiles": "CC1(C)CC[C@]2(C(=O)O)CC[C@]3(C)C(=CC[C@@H]4[C@@]5(C)C[C@@H](O)[C@H](O)C(C)(C)[C@@H]5CC[C@]43C)[C@@H]2C1", "note": "[MASLINIC ACID]", "values": [{"measurement": "IC50", "setting": "[1]", "result": 0.63, "unit": "µM"}, {"measurement": "IC50", "setting": "[2]", "result": 72, "unit": "µM"}, {"measurement": "Ratio IC50", "setting": "[3]", "result": 114}]}]}
